Reference: ChEMBL document CHEMBL1122410, “Synthesis of 3,6-bis(aminoalkoxy)acridines and their effect on the immune System” (1983)
Calls of active or inactive are those of the source. No cut-off for these calls is given here.

What was measured:
[1] = test system: Mus musculus; experiment: Efficacy against a lethal virus challenge with an interferon sensitive virus, columbia SK was evaluated 14 days postinfection (oral dosing) as number of mice survived out of 15 tested; type: functional
[2] = test system: Mus musculus; experiment: Percent reduction in spleen weight in mice as compared to infected untreated controls at 50 mg/kg; type: functional
Method in brief: (§1)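 In BALB/c mice infected ip with Rauscher leukemia virus (same-sex, ≥18 g), compound was given orally in 0.2% Noble agar/saline on days 6, 7 and 8 at 25–200 mg/kg. Animals were weighed on day 14. Spleen weight is expressed as percent reduction versus infected placebo-treated controls, and ≥50% reduction counts as active.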

[3] = test system: Ovis aries; experiment: Antibody stimulation by serum hemagglutininin titer over the titer for the infected placebo-treated control in sheep red blood cells at 100 mg/Kg of dose; value is 32/16; type: functional
[4] = test system: Mus musculus; experiment: Percent reduction in spleen weight in mice as compared to infected untreated controls at 200 mg/kg; type: functional; method in brief: as §1
[5] = test system: Ovis aries; experiment: Antibody stimulation by serum hemagglutininin titer over the titer for the infected placebo-treated control in sheep red blood cells at 100 mg/Kg of dose; value is 512/32; type: functional
[6] = test system: Mus musculus; experiment: Percent reduction in spleen weight in mice as compared to infected untreated controls at 100 mg/kg; type: functional; method in brief: as §1
[7] = test system: Ovis aries; experiment: Antibody stimulation by serum hemagglutininin titer over the titer for the infected placebo-treated control in sheep red blood cells at 200 mg/Kg of dose; value is 128/16; type: functional
[8] = test system: Ovis aries; experiment: Antibody stimulation by serum hemagglutininin titer over the titer for the infected placebo-treated control in sheep red blood cells at 100 mg/Kg of dose; value is 64/16; type: functional
[9] = test system: Ovis aries; experiment: Antibody stimulation by serum hemagglutininin titer over the titer for the infected placebo-treated control in sheep red blood cells at 50 mg/Kg of dose; value is 64/16; type: functional
[10] = test system: Ovis aries; experiment: Antibody stimulation by serum hemagglutininin titer over the titer for the infected placebo-treated control in sheep red blood cells at 200 mg/Kg of dose; value is 64/16; type: functional
[11] = test system: Mus musculus; experiment: Efficacy against a lethal virus challenge with an interferon sensitive virus, columbia SK was evaluated 14 days postinfection (oral dosing) as number of mice survived out of 15 tested; NT = Not tested; type: functional
[12] = test system: Ovis aries; experiment: Antibody stimulation by serum hemagglutininin titer over the titer for the infected placebo-treated control in sheep red blood cells at 25 mg/Kg of dose; value is 128/16; type: functional
[13] = test system: Ovis aries; experiment: Antibody stimulation by serum hemagglutininin titer over the titer for the infected placebo-treated control in sheep red blood cells at 50 mg/Kg of dose; value is 128/16; type: functional
[14] = test system: Ovis aries; experiment: Antibody stimulation by serum hemagglutininin titer over the titer for the infected placebo-treated control in sheep red blood cells at 100 mg/Kg of dose; value is 128/16; type: functional
[15] = test system: Ovis aries; experiment: Antibody stimulation by serum hemagglutininin titer over the titer for the infected placebo-treated control in sheep red blood cells at 25 mg/Kg of dose; value is 32/16; type: functional
[16] = test system: Mus musculus; experiment: Efficacy against a lethal virus challenge with an interferon sensitive virus, columbia SK was evaluated 14 days postinfection (oral dosing) as number of mice survived out of 20 tested; type: functional
[17] = organism: Ovis aries; experiment: Antibody stimulation by serum hemagglutininin titer over the titer for the infected placebo-treated control in sheep red blood cells; NA = Not active; type: functional, organism-based
[18] = test system: Ovis aries; experiment: Antibody stimulation by serum hemagglutininin titer over the titer for the infected placebo-treated control in sheep red blood cells at 25 mg/Kg of dose; value is 256/64; type: functional
[19] = test system: Ovis aries; experiment: Antibody stimulation by serum hemagglutininin titer over the titer for the infected placebo-treated control in sheep red blood cells at 50 mg/Kg of dose; value is 256/32; type: functional
[20] = test system: Ovis aries; experiment: Antibody stimulation by serum hemagglutininin titer over the titer for the infected placebo-treated control in sheep red blood cells at 200 mg/Kg of dose; value is 32/16; type: functional
[21] = test system: Ovis aries; experiment: Antibody stimulation by serum hemagglutininin titer over the titer for the infected placebo-treated control in sheep red blood cells at 50 mg/Kg of dose; value is 32/16; type: functional
[22] = organism: Ovis aries; experiment: Antibody stimulation by serum hemagglutininin titer over the titer for the infected placebo-treated control in sheep red blood cells; NA=Not active; type: functional, organism-based
[23] = test system: Mus musculus; experiment: Percent reduction in spleen weight in mice as compared to infected untreated controls at 25 mg/kg; type: functional
Method in brief: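 BALB/c mice of the same sex, weighing at least 18 g and within a 3 g range, were inoculated ip with Rauscher leukemia virus as a 20% (w/v) spleen extract, five per group. Compound in 0.2% Noble agar/saline was given orally on days 6, 7 and 8, with SRBC ip on day 7. Mice were weighed on day 14, and percent spleen-weight reduction was taken versus infected placebo-treated controls.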

[24] = organism: Ovis aries; experiment: Antibody stimulation by serum hemagglutininin titer over the titer for the infected placebo-treated control in sheep red blood cells; value is 128/16; type: functional
[25] = test system: Ovis aries; experiment: Antibody stimulation by serum hemagglutininin titer over the titer for the infected placebo-treated control in sheep red blood cells at 25 mg/Kg of dose; value is 16/16; type: functional
[26] = test system: Ovis aries; experiment: Antibody stimulation by serum hemagglutininin titer over the titer for the infected placebo-treated control in sheep red blood cells at 50 mg/Kg of dose; value is 1024/32; type: functional
[27] = organism: Mus musculus; experiment: Percent reduction in spleen weight in mice as compared to infected untreated controls; NA = Not Active; type: functional, organism-based; method in brief: as §1
[28] = test system: Ovis aries; experiment: Antibody stimulation by serum hemagglutininin titer over the titer for the infected placebo-treated control in sheep red blood cells at 50 mg/Kg of dose; NA = Not Active; type: functional, organism-based

Structure (SMILES): Cl.OCCNCCOc1ccc2cc3ccc(OCCNCCO)cc3nc2c1
- Survivors [1]: 3
- Reduction [2]: 35%
- Antibody stimulation [3]: 32

Structure (SMILES): CC(C)NCCOc1ccc2cc3ccc(OCCNC(C)C)cc3nc2c1.Cl
- Survivors [1]: 15
- Reduction [4]: 96%
- Antibody stimulation [5]: 512

Structure (SMILES): CCCCNCCOc1ccc2cc3ccc(OCCNCCCC)cc3nc2c1.Cl.O
- Survivors [1]: 7
- Reduction [6]: 92%
- Antibody stimulation [7]: 128

Structure (SMILES): CCN(CC)CCOc1ccc2cc3ccc(OCCN(CC)CC)c([N+](=O)[O-])c3nc2c1[N+](=O)[O-]
- Survivors [1]: 1
- Reduction [6]: 108%
- Antibody stimulation [8]: 64

Structure (SMILES): CCN(CC)CCOc1ccc2cc3cc([N+](=O)[O-])c(OCCN(CC)CC)c(Cl)c3nc2c1Cl
- Survivors [1]: 1
- Reduction [4]: 61%
- Antibody stimulation [9]: 64

Structure (SMILES): CCCNCCOc1ccc2cc3ccc(OCCNCCC)cc3nc2c1.Cl.O
- Survivors [1]: 10
- Reduction [6]: 101%
- Antibody stimulation [10]: 64

Structure (SMILES): CC(CCOc1ccc2cc3ccc(OCCC(C)N(C)C)cc3nc2c1)N(C)C (stereo unspecified)
- Survivors [11]: 5

Structure (SMILES): CCN(CC)CCCOc1ccc2cc3ccc(OCCCN(CC)CC)cc3nc2c1.Cl.O
- Survivors [1]: 13
- Reduction [6]: 72%
- Antibody stimulation [12]: 128

Structure (SMILES): CNCCOc1ccc2cc3ccc(OCCNC)cc3nc2c1.Cl
- Survivors [1]: 1
- Reduction [6]: 86%
- Antibody stimulation [13]: 128

Structure (SMILES): CCN(CC)CCOc1ccc2cc3ccc(OCCN(CC)CC)c(Cl)c3nc2c1Cl
- Survivors [1]: 7
- Reduction [2]: 86%
- Antibody stimulation [14]: 128

Structure (SMILES): CCNCCOc1ccc2cc3ccc(OCCNCC)cc3nc2c1.Cl.O
- Survivors [1]: 7
- Reduction [6]: 89%
- Antibody stimulation [15]: 32

Structure (SMILES): CCN(CC)CCOc1ccc2c(c1)C(=O)c1cc(OCCN(CC)CC)ccc1-2 [TILORONE]
- Survivors [16]: 5

Structure (SMILES): Cl.c1cc2cc3ccc(OCCN4CCCCC4)cc3nc2cc1OCCN1CCCCC1
- Survivors [1]: 5
- Reduction [6]: 62%
- Antibody stimulation [14]: 128

Structure (SMILES): CCCNCCCOc1ccc2cc3ccc(OCCCNCCC)cc3nc2c1.Cl.O
- Survivors [1]: 13
- Reduction [4]: 96%

Structure (SMILES): CN(C)CCCCOc1ccc2cc3ccc(OCCCCN(C)C)cc3nc2c1.Cl.O
- Survivors [1]: 2
- Reduction [2]: 52%
- Antibody stimulation [17]: inactive

Structure (SMILES): CCN(CC)CCOc1cc([N+](=O)[O-])c2cc3cc([N+](=O)[O-])c(OCCN(CC)CC)c(Cl)c3nc2c1Cl
- Survivors [1]: 3
- Reduction [2]: 46%
- Antibody stimulation [3]: 32

Structure (SMILES): CCN(CC)CCOc1cc2nc3cc(OCCN(CC)CC)c(C)cc3cc2cc1C.Cl.O
- Survivors [1]: 4
- Reduction [6]: 21%
- Antibody stimulation [18]: 256

Structure (SMILES): CCN(CC)CCOc1ccc2cc3ccc(OCCN(CC)CC)cc3nc2c1.Cl.O
- Survivors [1]: 15
- Reduction [6]: 70%
- Antibody stimulation [19]: 256

Structure (SMILES): CCNCCCOc1ccc2cc3ccc(OCCCNCC)cc3nc2c1.Cl.O
- Survivors [1]: 7
- Reduction [4]: 78%
- Antibody stimulation [20]: 32

Structure (SMILES): c1cc2cc3ccc(OCCN4CCCC4)cc3nc2cc1OCCN1CCCC1
- Survivors [1]: 5
- Reduction [2]: 82%
- Antibody stimulation [8]: 64

Structure (SMILES): CN1CCN(CCOc2ccc3cc4ccc(OCCN5CCN(C)CC5)cc4nc3c2)CC1
- Survivors [1]: 1
- Reduction [2]: 75%
- Antibody stimulation [21]: 32

Structure (SMILES): CCC(CO)NCCCOc1ccc2cc3ccc(OCCCNC(CC)CO)cc3nc2c1.Cl.O (stereo unspecified)
- Reduction [6]: 74%
- Antibody stimulation [22]: inactive

Structure (SMILES): CCN(CC)CCOc1ccc2cc3ccc(OCCN(CC)CC)c(Br)c3nc2c1Br
- Survivors [1]: 6
- Reduction [4]: 92%
- Antibody stimulation [8]: 64

Structure (SMILES): CCN(CC)CCOc1ccc2cc3cc(N)c(OCCN(CC)CC)c(Cl)c3nc2c1Cl.Cl.O
- Reduction [23]: 55%
- Antibody stimulation [24]: 128

Structure (SMILES): CN(C)CCCOc1ccc2cc3ccc(OCCCN(C)C)cc3nc2c1.Cl.O
- Survivors [1]: 9
- Reduction [4]: 54%
- Antibody stimulation [25]: 16

Structure (SMILES): CNCCCOc1ccc2cc3ccc(OCCCNC)cc3nc2c1.Cl.O
- Survivors [1]: 8
- Reduction [6]: 18%
- Antibody stimulation [15]: 32

Structure (SMILES): Cl.O.c1cc2cc3ccc(OCCCN4CCCCC4)cc3nc2cc1OCCCN1CCCCC1
- Survivors [1]: 9
- Reduction [2]: 74%
- Antibody stimulation [26]: 1024

Structure (SMILES): CCN(CC)CCOc1ccc2cc3cc([N+](=O)[O-])c(OCCN(CC)CC)c(Br)c3nc2c1Br
- Survivors [1]: 5
- Reduction [27]: inactive
- Antibody stimulation [28]: inactive

Structure (SMILES): Cl.NCCOc1ccc2cc3ccc(OCCN)cc3nc2c1.O
- Survivors [1]: 1
- Reduction [6]: 40%
- Antibody stimulation [15]: 32

Structure (SMILES): O=P1(N(CCCl)CCCl)NCCCO1 (stereo unspecified) [CYCLOPHOSPHAMIDE ANHYDROUS]
- Reduction [23]: 102%
